Assay results taken from ChEMBL document CHEMBL1156597, “Structure-activity relationship of kahalalide F synthetic analogues” (J Med Chem, 2008).

What was measured:
DU-145 = test: Cytotoxicity against human DU145 cells after 48 hrs by SRB assay; type: functional, cell-based; conditions: Homo sapiens, DU-145, 48 h; for GI50: read-out: GI50; for CC50: read-out: LC50 (the source's name)
How it was run: (§1)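 Cells grown in RPMI 1640 with 10% FBS and penicillin/streptomycin at 37 °C and 5% CO₂, trypsinized, then seeded at 5 × 10³/well. After 18 h drug-free attachment, samples in DMSO/EtOH/PBS (0.5:0.5:99) were added for 48 h continuous exposure. Cells were fixed with cold TCA (1 h, 4 °C) and stained with SRB (10 min). Tris-solubilized stain read at 490 nm. Triplicate wells, mean ± SD; GI₅₀ derived.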

[1] = Cytotoxicity against human IGROV cells after 48 hrs by SRB assay; type: functional; conditions: for CC50: read-out: LC50 (the source's name); how it was run: as §1
[2] = Cytotoxicity against human IGROV-ET cells after 48 hrs by SRB assay; type: functional; conditions: for CC50: read-out: LC50 (the source's name); how it was run: as §1
SK-BR-3 = test: Cytotoxicity against human SKBR3 cells after 48 hrs by SRB assay; type: functional; conditions: SK-BR-3, 48 h; for GI50: read-out: GI50; for CC50: read-out: LC50 (the source's name); how it was run: as §1
SK-MEL-28 = test: Cytotoxicity against human SK-MEL-28 cells after 48 hrs by SRB assay; type: functional, cell-based; conditions: Homo sapiens, SK-MEL-28, 48 h; for GI50: read-out: GI50; for CC50: read-out: LC50 (the source's name); how it was run: as §1
A549 = test: Cytotoxicity against human A549 cells after 48 hrs by SRB assay; type: functional, cell-based; conditions: Homo sapiens, A549, 48 h; for GI50: read-out: GI50; how it was run: as §1
K562 = test: Cytotoxicity against human K562 cells after 48 hrs by SRB assay; type: functional; conditions: K562, 48 h; for CC50: read-out: LC50 (the source's name); how it was run: as §1
PANC-1 = test: Cytotoxicity against human PANC1 cells after 48 hrs by SRB assay; type: functional; conditions: PANC-1, 48 h; for CC50: read-out: LC50 (the source's name); how it was run: as §1
HT-29 = test: Cytotoxicity against human HT29 cells after 48 hrs by SRB assay; type: functional, cell-based; conditions: Homo sapiens, HT-29, 48 h; read-out: LC50 (the source's name); how it was run: as §1
LoVo [3] = test: Cytotoxicity against human LoVo cells after 48 hrs by SRB assay; type: functional; conditions: for CC50: read-out: LC50 (the source's name)
LoVo [4] = test: Cytotoxicity against human doxorubicin resistant LoVo cells after 48 hrs by SRB assay; type: functional; conditions: for CC50: read-out: LC50 (the source's name); how it was run: as §1
HeLa = test: Cytotoxicity against human HeLa cells after 48 hrs by SRB assay; type: functional; conditions: for CC50: read-out: LC50 (the source's name); how it was run: as §1
[5] = Cytotoxicity against human HeLa-APL cells after 48 hrs by SRB assay; type: functional; how it was run: as §1

| Structure (SMILES) | TGI (DU-145) [nM] | GI50 (DU-145) [nM] | CC50 (DU-145) [nM] | CC50 [1] [nM] | CC50 [2] [nM] | TGI (SK-BR-3) [nM] | GI50 (SK-BR-3) [nM] | CC50 (SK-BR-3) [nM] | TGI (SK-MEL-28) [nM] | GI50 (SK-MEL-28) [nM] | CC50 (SK-MEL-28) [nM] | LC50 (A549) [nM] | TGI (A549) [nM] | GI50 (A549) [nM] | GI50 (K562) [nM] | TGI (K562) [nM] | CC50 (K562) [nM] | CC50 (PANC-1) [nM] | CC50 (HT-29) [nM] | GI50 (LoVo [3]) [nM] | further results |
| --- | --- | --- | --- | --- | --- | --- | --- | --- | --- | --- | --- | --- | --- | --- | --- | --- | --- | --- | --- | --- | --- |
| C/C=C1\NC(=O)[C@@H]2C[C@@H]3CCCC[C@@H]3N2C(=O)[C@@H](C(C)C)NC(=O)[C@@H]([C@H](C)CC)NC(=O)[C@H](NC(=O)[C@H](NC(=O)[C@H](CCCN)NC(=O)[C@H]2CCCN2C(=O)[C@H](NC(=O)[C@@H](NC(=O)[C@@H](NC(=O)[C@H](NC(=O)CC[C@@H](C)CC)C(C)C)[C@@H](C)O)C(C)C)C(C)C)[C@H](C)CC)[C@H](C)OC(=O)[C@H](C(C)C)NC1=O | 1250 | 1460 | 1070 | 582 | 507 | 887 | 700 | 138 | 1140 | 1150 | 1120 | 1070 | 1250 | 1460 | 4750 | 4040 | 2670 | 2000 | 677 | 1210 | GI50 [1]: 871 nM; GI50 ([1]; read-out: GI50): 1820 nM; GI50 [2]: 827 nM; GI50 ([2]; read-out: GI50): 1590 nM; GI50 (PANC-1): 2580 nM; TGI (PANC-1): 3670 nM; TGI (LoVo [3]): 1920 nM; CC50 (LoVo [3]): 2420 nM; GI50 (LoVo [4]): 358 nM; TGI (LoVo [4]): 433 nM; CC50 (LoVo [4]): 527 nM; GI50 (HeLa): 1560 nM; TGI (HeLa): 1270 nM; CC50 (HeLa): 1050 nM; GI50 [5]: 1260 nM; LC50 (concentration giving 50% net cell kill) [5]: 1000 nM; TGI [5]: 1120 nM |
| C/C=C1\NC(=O)[C@@H]2Cc3ccccc3CN2C(=O)[C@@H](C(C)C)NC(=O)[C@@H]([C@H](C)CC)NC(=O)[C@H](NC(=O)[C@H](NC(=O)[C@H](CCCN)NC(=O)[C@H]2CCCN2C(=O)[C@H](NC(=O)[C@@H](NC(=O)[C@@H](NC(=O)[C@H](NC(=O)CC[C@@H](C)CC)C(C)C)[C@@H](C)O)C(C)C)C(C)C)[C@H](C)CC)[C@H](C)OC(=O)[C@H](C(C)C)NC1=O | 3830 | 4160 | 1930 | 7450 | 572 | 1900 | 2300 | 296 | 1930 | 1620 | 2090 | 1200 | 1440 | 1750 | 4890 | 4260 | 2680 | 2010 | 726 | 2820 | TGI (LoVo [3]): 2910 nM; CC50 (LoVo [3]): 3030 nM; GI50 (LoVo [4]): 718 nM; TGI (LoVo [4]): 1250 nM; CC50 (LoVo [4]): 1820 nM; CC50 (HeLa): 1140 nM; LC50 (concentration giving 50% net cell kill) [5]: 1190 nM |
